Measurements: ChEMBL document CHEMBL1129614, “Antitumor benzothiazoles. 3. Synthesis of 2-(4-aminophenyl)benzothiazoles and evaluation of their activities against breast cancer cell lines in vitro and in vivo” (J Med Chem, 1996)
pIC50: −log10 of the molar value.

Assays:
MDA-MB-468 [1] = test: In vitro inhibitory activity against mammary carcinoma MDA 468 cell lines; type: functional, cell-based; conditions: Homo sapiens
In short: (§1)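 MDA 468 cells kept in RPMI 1640 with 10% FBS and antibiotics under 5% CO2. They were seeded at 2.5-3 × 10² per well and left 4 h to attach. Drug from 10 mM DMSO stocks was diluted to 1 pM–100 µM final (DMSO ≤0.25%), n = 8, and incubated 10 days. MTT was added for 4 h, formazan solubilized in DMSO/glycine buffer, and A550 read as a measure of viable cells.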

MCF7 [2] = test: In vitro inhibitory activity against mammary carcinoma MCF-7 cell lines; type: functional, cell-based; conditions: Homo sapiens
In short: (§2)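 Cells kept in RPMI 1640 with 10% FBS, penicillin and streptomycin, under 5% CO2, and subcultured twice weekly in log phase. They were seeded at 2.5-3 × 10² per well and left 4 h to adhere. Drug from 10 mM DMSO stocks was given at 1 pM–100 µM final (DMSO ≤0.25%), n = 8, for 7 days. MTT was added for 4 h, formazan dissolved in DMSO/glycine buffer, and absorbance read at 550 nm as viable cell number.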

A2780 = test: In vitro cytotoxicity against A2780 human ovarian cancer cell line; type: functional, cell-based
A204 = test: In vitro cytotoxicity against A204 human rhabdomyosarcoma cancer cell line; type: functional, cell-based
DU-145 = test: In vitro cytotoxicity against DU-145 human prostate cancer cell line; type: functional, cell-based; in short: as §2
HT-29 = test: In vitro cytotoxicity against HT-29 human colon cancer cell line; type: functional, cell-based
IGR-37 cell line = test: In vitro cytotoxicity against […] human melanoma cancer cell line; type: functional, cell-based
MDA-MB-231 = test: In vitro cytotoxicity against MDA 231 human breast cancer cell line with EGFR positive erbB3 positive; type: functional, cell-based; in short: as §2
MCF7 [3] = test: In vitro cytotoxicity against MCF-7 human breast cancer cell line with ER positive; type: functional, cell-based; in short: as §2
MCF7 [4] = test: In vitro cytotoxicity against MCF-7/Adr human breast cancer cell line; type: functional, cell-based; in short: as §2
PC-3 = test: In vitro cytotoxicity against PC-3 human prostate cancer cell line; type: functional, cell-based; in short: as §2
SK-BR-3 = test: In vitro cytotoxicity against SKBR 3 human breast cancer cell line with ER negative; type: functional, cell-based; in short: as §2
T47D = test: In vitro cytotoxicity against T47D human breast cancer cell line with ER negative; type: functional, cell-based; in short: as §2
WiDr = test: In vitro cytotoxicity against WiDr human colon cancer cell line; type: functional, cell-based
ZR-75-1 = test: In vitro cytotoxicity against ZR 75 human breast cancer cell line with ER positive; type: functional, cell-based; in short: as §2
MDA-MB-468 [5] = test: In vitro cytotoxicity against MDA 468 human breast cancer cell line with ER negative EGFR positive; type: functional, cell-based; in short: as §1
T-24 = test: In vitro cytotoxicity against T24 human bladder cancer cell line

SMILES	pIC50 (MDA-MB-468 [1])	pIC50 (MCF7 [2])	also measured
Nc1ccc(-c2nc3ccc(O)cc3s2)cc1	< 5.00	< 6.00	
COc1cc(OC)c2sc(-c3ccc(N)cc3)nc2c1	< 5.00	< 5.00	
N#Cc1cc(-c2nc3ccccc3s2)ccc1N		> 8.00	
Nc1ncc(-c2nc3ccccc3s2)cc1Br	> 8.00	> 8.00	
Nc1ccc(-c2nc3ccccc3[nH]2)cc1	< 5.00	< 6.00	
Nc1ccc(-c2nc3ccccc3s2)cc1	> 9.00	> 10.00	pIC50 (A2780): < 4.52; pIC50 (A204): < 4.52; pIC50 (DU-145): < 4.52; pIC50 (HT-29): < 4.52; pIC50 (IGR-37 cell line): < 4.52; pIC50 (MDA-MB-231): 7.77; pIC50 (MCF7 [3]): 9.10; pIC50 (MCF7 [4]): < 5.00; pIC50 (PC-3): < 4.52; pIC50 (SK-BR-3): 8.09; pIC50 (T47D): < 5.00; pIC50 (WiDr): < 4.52; pIC50 (ZR-75-1): 7.55; pIC50 (MDA-MB-468 [5]): 8.80; pIC50 (T-24): < 4.52
Nc1ccc(-c2nc3ccccc3s2)cc1Cl	> 7.00	> 10.00	
c1ccc2sc(-c3ccc(N4CCOCC4)cc3)nc2c1	< 5.00	< 5.00	
c1ccc2sc(-c3ccncc3)nc2c1	< 5.00	< 5.00	
COc1cc2nc(-c3ccc(N)cc3)sc2cc1OC	< 5.00	< 5.00	
COc1ccc2nc(-c3ccc(N)c(I)c3)sc2c1	> 10.00	> 10.00	
Nc1ccc(-c2nc3ccccc3s2)cc1O	< 5.00	< 10.00	
CCc1cc(-c2nc3ccccc3s2)ccc1N	> 10.00	> 10.00	
Cc1cc(-c2nc3ccccc3s2)cc(Cl)c1N	< 9.00	> 8.00	
Nc1ccc(-c2nc3cc(O)cc(O)c3s2)cc1		< 5.00	
Nc1ccc(-c2nc3ccccc3o2)cc1	< 6.00	> 8.00	
c1ccc2sc(-c3ccc(N4CCCC4)cc3)nc2c1		> 6.00	
Nc1ccc(-c2nc3cc(OCc4ccccc4)ccc3s2)c(Cl)c1	< 5.00	< 5.00	
COc1cccc2sc(-c3ccc(N)cc3Cl)nc12	< 5.00	< 5.00	
COc1cc(OC)c2nc(-c3ccc(N)cc3)sc2c1		< 5.00	
Nc1ccc(-c2nc3ccccc3s2)cn1	< 5.00	< 5.00	
COc1ccc2nc(-c3ccc(N)cc3)sc2c1	< 5.00	> 10.00	
c1ccc2sc(-c3ccc(N4CCCCC4)cc3)nc2c1	< 5.00	< 5.00	
